According to PMC11350716 (JACS Au, 2024):

Key:
[1] = type: in vivo; details: mice, intravenous, 0.02 mg/mouse as ICG, brains harvested after 48 h
Outline: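 Mice received the test compound or free ICG alone by intravenous injection. Brains were harvested 48 h later and imaged for near-infrared ICG fluorescence, with instrument sensitivity set to 1,600–3,000 (fluorescence intensity a.u.).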

VIPR2 = details: read-out: antagonist activity IC50; cited from earlier work

Molecule | ICG fluorescence in the brain [1] | IC50 (VIPR2)
CC1(C)C(/C=C/C=C/C=C/C=C2\N(CCCCS(=O)(=O)O)c3ccc4ccccc4c3C2(C)C)=[N+](CCCCS(=O)(=O)[O-])c2ccc3ccccc3c21 [ICG, indocyanine green, reference compound] | but not in the brains | –
CCCC[C@@H]1NC(=O)[C@H](CCC(=O)O)NC(=O)[C@H](C)NC(=O)[C@H](CC(C)C)NC(=O)[C@H](CCCC)NC(=O)[C@H](Cc2ccc(O)cc2)NC(=O)[C@H](CCCCN)NC(=O)[C@H](Cc2ccc(O)cc2)NC(=O)[C@H]([C@@H](C)O)NC(=O)[C@@H](NC(=O)[C@@H]2CCCN2C(=O)[C@@H](NC(=O)CNC(=O)CCOCCOCCOCCOCCn2nnc3c2-c2ccccc2CN(C(=O)CCNC(=O)CCOCCOCCOCCOCCOCCC(=O)NCCC(=O)N2Cc4ccccc4-c4c(nnn4CCNC(=O)CCCCCN4C(=CC=CC=CC=CC5=[N+](CCCCS(=O)(=O)[O-])c6ccc7ccccc7c6C5(C)C)C(C)(C)c5c4ccc4ccccc54)-c4ccccc42)c2ccccc2-3)[C@@H](C)O)CSSC[C@@H](C(=O)O)NC1=O [ICG-KS-487] | Fluorescence was clearly observed | –
Ac-(CPPYLP[KYLC)D]LI-NH2 (bicyclic or more) [KS-133] | – | 25 nM
